Where only a bound is given, the exact number is not on record here.

Series [1] concerns Cryptococcus neoformans. Briefly: Antifungal activity against Cryptococcus neoformans ATCC 32264 assessed as inhibition of fungal growth at 200 uM after 48 hrs by microbroth dilution method. The format is functional. Conditions: ATCC 32264, 48 h. The essentials: (§1)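 Cryptococcus run by CLSI M-27 A2 microbroth dilution in RPMI-1640. Peptide was diluted from DMSO stock to final 200, 100, 50, 25, 12.5, 6.25 and 3.125 µM. Inoculum was 1–5 × 10^3 CFU/ml from 24 h, 35 °C Sabouraud-chloramphenicol slants. Incubation was 48 h at 35 °C, moist and dark. % inhibition was taken from OD405 against a DMSO-containing growth control. Amphotericin B served as the positive control; tests in duplicate.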

Series [2] concerns Cryptococcus neoformans. Briefly: Antifungal activity against Cryptococcus neoformans ATCC 32264 assessed as inhibition of fungal growth at 100 uM after 48 hrs by microbroth dilution method. Particulars: ATCC 32264, 48 h. The series is classed as functional. The essentials:
as §1
Background: Dilution methods test growth across graded concentrations, often in twofold steps.

Series [3] relates to Cryptococcus neoformans. Briefly: Antifungal activity against Cryptococcus neoformans ATCC 32264 assessed as inhibition of fungal growth at 50 uM after 48 hrs by microbroth dilution method. Conditions: ATCC 32264, 48 h. The series is classed as functional. The essentials: as §1
Series [4] relates to Cryptococcus neoformans. Briefly: Antifungal activity against Cryptococcus neoformans ATCC 32264 assessed as inhibition of fungal growth at 25 uM after 48 hrs by microbroth dilution method. The format is functional. Particulars: ATCC 32264, 48 h. In short, it runs like this:
as §1

For series [5], the system named is Cryptococcus neoformans. Put plainly: Antifungal activity against Cryptococcus neoformans ATCC 32264 assessed as inhibition of fungal growth at 12.5 uM after 48 hrs by microbroth dilution method. Particulars: ATCC 32264, 48 h. The series is classed as functional. The essentials: as §1
Series [6] relates to Candida albicans. Put plainly: Antifungal activity against Candida albicans ATCC 10231 assessed as inhibition of fungal growth at 200 uM after 24 hrs by microbroth dilution method. The format is functional. Particulars: ATCC 10231, 24 h. In short, it runs like this:
(§2)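 CLSI M-27 A2 broth microdilution in RPMI-1640. Peptides were taken from DMSO stocks to final 200–3.125 µM (twofold series). Inoculum was 1–5 × 10^3 CFU/ml from 24 h Sabouraud-chloramphenicol slant cultures at 35 °C. Plates were incubated 24 h at 35 °C in a moist dark chamber. OD405 was read, and % inhibition was taken against a DMSO-matched growth control. Amphotericin B served as the positive control; duplicates.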

In series [7] the test system is Candida albicans. Put plainly: Antifungal activity against Candida albicans ATCC 10231 assessed as inhibition of fungal growth at 100 uM after 24 hrs by microbroth dilution method. The series is classed as functional. Conditions: ATCC 10231, 24 h. The essentials: as §2
Series [8] deals with Candida albicans. Put plainly: Antifungal activity against Candida albicans ATCC 10231 assessed as inhibition of fungal growth at 50 uM after 24 hrs by microbroth dilution method. The series is classed as functional. Particulars: ATCC 10231, 24 h. In short, it runs like this: as §2
Series [9] concerns Candida albicans. Briefly: Antifungal activity against Candida albicans ATCC 10231 assessed as inhibition of fungal growth at 25 uM after 24 hrs by microbroth dilution method. The format is functional. Particulars: ATCC 10231, 24 h. In short, it runs like this: as §2
The test system of series [10] is Candida albicans. Put plainly: Antifungal activity against Candida albicans ATCC 10231 assessed as inhibition of fungal growth at 12.5 uM after 24 hrs by microbroth dilution method. The series is classed as functional. Particulars: ATCC 10231, 24 h. The essentials: as §2
The test system of series [11] is Cryptococcus neoformans. Briefly: Antifungal activity against Cryptococcus neoformans ATCC 32264 assessed as inhibition of fungal growth after 48 hrs by microbroth dilution method. The format is functional. Particulars: ATCC 32264, 48 h; for MIC: read-out: MIC100. The essentials: as §1
The subject of series [12] is Candida albicans. Briefly: Antifungal activity against Candida albicans ATCC 10231 assessed as inhibition of fungal growth after 24 hrs by microbroth dilution method. The format is functional. Conditions: ATCC 10231, 24 h; for MIC: read-out: MIC100. In short, it runs like this: as §2
Series [13] can be described thus: Toxicity in Poecilia reticulata assessed as mortality at 16.4 ug/ml after 72 hrs. The format is organism-based. Conditions: in vivo, read-out: Activity. In short, it runs like this: (§3)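 Acute toxicity in guppy (P. reticulata): 10 fish per concentration held in jars with the test solution for 96 h. Peptide added from aqueous stock diluted in DMSO to the final concentration. Dead fish counted and removed every 24 h, and condition noted. Percent mortality recorded at 96 h. Two experiments, each in triplicate.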

Series [14] is described as follows: Toxicity in Poecilia reticulata assessed as mortality at 16.4 ug/ml after 24 hrs. The series is classed as organism-based. Particulars: in vivo, read-out: Activity. The essentials:
as §3

Series [15] in a line: Toxicity in Poecilia reticulata assessed as mortality at 16.4 ug/ml after 48 hrs. Conditions: in vivo, read-out: Activity. The format is organism-based. In short, it runs like this:
as §3

A short description of series [16]: Toxicity in Poecilia reticulata assessed as mortality at 16.4 ug/ml after 96 hrs. The series is classed as organism-based. Particulars: in vivo, read-out: Activity. In short, it runs like this:
as §3

Series [17] in a line: Toxicity in Poecilia reticulata assessed as mortality at 13.6 ug/ml after 24 hrs. The format is organism-based. Conditions: in vivo, read-out: Activity. In short, it runs like this:
as §3

Series [18] in a line: Toxicity in Poecilia reticulata assessed as mortality at 13.6 ug/ml after 48 hrs. The format is organism-based. Conditions: in vivo, read-out: Activity. In short, it runs like this:
as §3

Series [19] is described as follows: Toxicity in Poecilia reticulata assessed as mortality at 13.6 ug/ml after 72 hrs. The format is organism-based. Particulars: in vivo, read-out: Activity. The essentials: as §3
Series [20] is described as follows: Toxicity in Poecilia reticulata assessed as mortality at 13.6 ug/ml after 96 hrs. The format is organism-based. Particulars: in vivo, read-out: Activity. The essentials:
as §3

Consider H-RQIRRWWQW-NH2, for which the inhibition at 200 µM with Cryptococcus neoformans [1] and in the series on Candida albicans [6] was 100% throughout. For the same substance, the inhibition at 100 µM with Cryptococcus neoformans [2] and in the series on Candida albicans [7] was 100% in each case. Besides, the inhibition at 50 µM with Cryptococcus neoformans [3] and in the series with Candida albicans [8] was 100% throughout. For the same substance, the inhibition (in general, the relative decrease from the control value, in per cent) at 25 µM in the series on Cryptococcus neoformans [4] stood at 100%; in the series with Candida albicans [9], 50.7%. The inhibition at 12.5 µM with Cryptococcus neoformans [5] was 83.3%; with Candida albicans [10] it was 19.1%. Besides, the MIC50 (in general, an inhibitory concentration at the 50% level, which refers to growth in some studies and to a panel of isolates in others) in the series on Cryptococcus neoformans [11] is no more than 12.5 µM; in the series on Candida albicans [12], no more than 25 µM. Further, the MIC80 (as a rule, the lowest concentration that inhibits either 80% of growth or 80% of the strains tested, depending on the study) with Cryptococcus neoformans [11] is no more than 12.5 µM. Also, the figures for the MIC in the series on Cryptococcus neoformans [11] and in the series with Candida albicans [12] were 25 µM and 50 µM, respectively. The mortality at 72 h, 16.4 ug/ml in series [13] was 0%. For the same substance, in [14], the mortality at 24 h, 16.4 ug/ml is 0%. The mortality at 48 h, 16.4 ug/ml in series [15] amounted to 0%. In series [16], the mortality at 96 h, 16.4 ug/ml was found to be 0%.

As to H-RQIRRWWQWRR-NH2, the inhibition at 200 µM with Cryptococcus neoformans [1] and in the series with Candida albicans [6] was 100% in each case. Moreover, the inhibition at 100 µM with Cryptococcus neoformans [2] and in the series with Candida albicans [7] was 100% throughout. Further, the inhibition at 50 µM in the series on Cryptococcus neoformans [3] and with Candida albicans [8] was 100% each time. Besides, the inhibition at 25 µM was found to be 100% in the series with Cryptococcus neoformans [4] and 46.6% in the series with Candida albicans [9]. Moreover, the figures for the inhibition at 12.5 µM with Cryptococcus neoformans [5] and in the series with Candida albicans [10] were 51.2% and 22.9%, respectively. For the same substance, the MIC50 is no more than 12.5 µM in the series with Cryptococcus neoformans [11] and no more than 25 µM in the series on Candida albicans [12]. Further, the MIC in the series on Cryptococcus neoformans [11] is 25 µM; in the series on Candida albicans [12] it was 50 µM. Moreover, the mortality at 24 h, 13.6 ug/ml in series [17] amounted to 0%. Besides, the mortality at 48 h, 13.6 ug/ml in [18] was 0%. Moreover, the mortality at 72 h, 13.6 ug/ml in series [19] was found to be 0%. Moreover, the mortality at 96 h, 13.6 ug/ml in series [20] came to 0%.

The record behind these values is ChEMBL document CHEMBL1157699, “New small-size peptides possessing antifungal activity” (Bioorg Med Chem, 2010).
